Compound activity as filed in PubChem.
APJ ag: agonists of human APJ apelin receptor | AID 2520 | activation, % at 20 µM | P35414 | CHO-K1 APJ PathHunter beta-arrestin, luminescence; 0% DMSO wells, 100% apelin | hit rate 0.11% among 330,000;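 active = activation more than six SD over the plate average, tested at 20 µM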
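Test system – PathHunter CHO-K1 APJ (AGTRL-1) beta-arrestin reporter cells · Input – 1000 cells/well · Compound – single test compound dose, 20 µM final, 1% DMSO · Times – compound stimulation 90 min at 25 °C, detection 60 min · Technique – beta-gal luminescence · Read-out basis – APJ–arrestin association signal · Control set – negative DMSO alone, positive Apelin-13 at 10 nM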
APJ antag: blocks the human apelin receptor APJ; P35414; CHO-K1 APJ beta-arrestin complementation, luminescence; inhibition, % at 20 µM; hit rate 0.32% among 330,000; AID 2521;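 active = inhibition above about 40% at 20 µM, limit read from the data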;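 also: cells challenged with 10 nM apelin-13 agonist together with compound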
CXCR6 inh: CXCR6 (human) receptor inhibition. O00574. CHO-K1 PathHunter CXCR6 beta-arrestin, luminescence. inhibition, % at 20 µM. hit rate 0.36% among 360,000; in the data active = inhibition above about 34%, passing the limit was not always enough;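 also: antagonist mode with CXCL16 agonist at 10 nM final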
Target sequence (O00574 whole entry, looked up): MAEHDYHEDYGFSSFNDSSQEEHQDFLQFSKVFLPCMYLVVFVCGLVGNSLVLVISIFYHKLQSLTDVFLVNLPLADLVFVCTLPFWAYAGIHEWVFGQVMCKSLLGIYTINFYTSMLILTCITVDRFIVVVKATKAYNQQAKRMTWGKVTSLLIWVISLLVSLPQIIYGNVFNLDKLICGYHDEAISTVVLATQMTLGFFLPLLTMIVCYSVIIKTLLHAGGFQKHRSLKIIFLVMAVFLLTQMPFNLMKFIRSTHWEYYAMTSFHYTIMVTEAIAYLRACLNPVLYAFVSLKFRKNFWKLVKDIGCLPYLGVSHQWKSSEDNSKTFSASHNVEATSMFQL
EBI2 block: EBI2 (human) antagonism. hit rate 0.81% among 360,000. inhibition, % at 5 µM. EBI2 beta-arrestin recruitment, luminescence, 7a,25-OHC stimulated; in the data active = inhibition above about 38%;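 also: enzyme fragment complementation signal reports receptor beta-arrestin coupling in cells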
CCR6 antag: CCR6 (human) receptor antagonism. AID 493098. inhibition, % at 20 µM. P51684. hit rate 0.49% among 340,000. CHO-K1 CCR6 PathHunter beta-arrestin, luminescence, CCL20-stimulated;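 active = compounds whose inhibition of the agonist-driven luminescence signal at 20 µM reaches about 50%, limit read from the data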;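 also: cells stimulated with CCL20 at 14 nM final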
Numbers stand for hits; – = inactive; · = no result shown; ! = not active in a repeat. The list is not random: actives were taken first. Their share in the collection is about 1.5%.

SMILES | APJ ag | APJ antag | CXCR6 inh | EBI2 block | CCR6 antag
Cn1c(=O)[nH]c(=O)c2c1nc(SCC(=O)O)n2Cc1ccccc1 | – | – | – | – | –
CCOCC(=O)N1CCC(Cc2ccccc2)CC1 | – | – | – | – | –
CCOc1ccccc1CN1CCN(Cc2csc(C(C)=O)c2)CC1CCO (configuration not stated) | – | – | – | – | –
CC#CCOCC1CNC(=O)O1 (configuration not stated) | · | · | – | – | ·
O=[N+]([O-])/C=C/c1c(OCc2ccccc2)ccc2ccccc12 | – | – | 36 | – | ·
COC(=O)c1ccc(OC(=O)CCS(=O)(=O)c2ccc(C)cc2)cc1 | – | – | – | – | –
COc1ccc(CN(C)C(=O)COC(=O)c2cc([N+](=O)[O-])ccc2N2CCCC2)c(OC)c1OC | – | – | – | – | –
Cc1[nH][nH]c(=O)c1C(c1c(C)[nH][nH]c1=O)c1cn(Cc2ccc(Cl)c(Cl)c2)c2ccccc12 | · | · | 54 | – | 77
COc1cccc(CNC(=O)C(CC(C)C)NC(=O)c2ccccc2C)c1 (configuration not stated) | – | – | – | – | –
Cc1ccc(-c2nc3ncccn3c2Nc2ccccc2C)o1 | – | – | – | – | –
O=C(N/N=C/c1cc([N+](=O)[O-])ccc1O)c1ccc2c(c1)OCCO2 | – | – | – | 76.2 | –
CCC(=O)NC(c1ccc(C)cc1)c1cc([N+](=O)[O-])c2cccnc2c1O (configuration not stated) | · | · | 51 | – | –
COC(=O)N/N=C/c1ccc(OS(=O)(=O)c2ccc(C)cc2)c(OC)c1 | – | – | – | – | –
Cc1ccccc1-c1nc(S(=O)(=O)c2ccccc2)c(N2CCCC2)o1 | – | – | – | – | –
Cc1ccccc1Nc1nnc(SCC2CCCCO2)s1 (configuration not stated) | – | – | – | – | –
O=C(/C=C/c1ccncc1)c1ccc(NC(=O)c2ccccc2F)cc1 | · | · | – | – | 69
O=C(O)c1ccc(N2C(=O)/C(=C/c3ccc(-c4ccc([N+](=O)[O-])cc4)o3)C=C2c2ccccc2)cc1 | – | – | 45 | – | ·
CSc1ccc(C(=S)N2CCN(C)CC2)cc1 | – | – | – | – | –
Oc1c(C(c2ccccn2)N2CCCCC2)cc(Cl)c2cccnc12 (configuration not stated) | – | – | – | – | 63.2
O=C(NC1CCCCC1)C(c1cccnc1)N(C(=O)c1csnn1)c1ccc(F)cc1 (configuration not stated) | – | – | – | – | –
C[C@H](CO)N1C[C@H](C)[C@@H](CN(C)C(=O)Nc2ccc(C(F)(F)F)cc2)Oc2c(NC(=O)Nc3ccc(C(F)(F)F)cc3)cccc2C1=O | – | – | – | 43 | –
ON1C2CCCCC2N(O)C1c1c(F)c(F)c(F)c(F)c1F (configuration not stated) | – | – | – | – | 53
CN(C)c1c([N+](=O)[O-])cc(N2C(=O)C=CC2=O)cc1[N+](=O)[O-] | · | · | 75.1 | – | ·
CN1/C(=C/C(=O)c2nc(S(C)(=O)=O)ncc2Cl)C(C)(C)c2ccccc21 | – | – | – | 57.7 | –
O=[N+]([O-])c1ccc(NC(=S)NCCc2ccccc2)cc1 | – | – | – | – | –
SMILES | APJ ag | APJ antag | CXCR6 inh | EBI2 block | CCR6 antag
S=C(NCCCN1CCOCC1)Nc1ccc(Cl)cc1 | – | – | 74.5 | – | –
O=C(CN1CCCCCC1)Nc1ccccc1Cl | – | – | – | – | –
Cc1ccccc1NS(=O)(=O)c1ccc(S(=O)(=O)N2CCCC2)cc1 | · | · | – | – | ·
CN1C=CC(=O)[C@@H](O)[C@H]1c1ccccc1Br | · | · | – | – | –
CCN1C(=O)/C(=C\C=C\c2ccccc2[N+](=O)[O-])SC1=S | – | – | – | – | –
Cc1nn(C(C)C(=O)NC(C)CCc2ccccc2)c(=O)c2cc3occc3n12 (configuration not stated) | – | – | – | – | –
CCCCC(CC)CN=C(N)NC(N)=NCCCCCCN=C(N)NC(N)=NCC(CC)CCCC (configuration not stated) | – | – | 90 | – | 79
Cc1ccccc1NC(=S)NC(=O)c1cncc(Br)c1 | – | – | – | – | –
CCOC(=O)N1CCN(C(=O)COC(=O)Cc2ccc(OC)cc2)CC1 | – | – | – | – | –
Cc1ccc(-c2nn(-c3ccccc3)cc2C=C2SC(=S)N(CCS(=O)(=O)O)C2=O)cc1 | · | · | – | – | ·
O=C(COC(=O)Cc1c(Cl)cccc1Cl)Nc1ccccc1-c1ccccc1 | – | – | – | – | –
COc1cc2nc(C3CCC3)nc(N3CCN(c4ccccn4)CC3)c2cc1OC | – | – | – | 52.5 | –
CCOC(=O)c1nnc2cc(-c3ccccc3)nn2c1C | – | – | – | – | –
O=[N+]([O-])c1ccc(O)c(/C=N/Nc2ccccn2)c1 | · | · | – | 63.6 | 61.0
O=[N+]([O-])c1cccc(/C=N/Nc2nc(C(Cl)(Cl)Cl)nc3ccccc23)c1 | 15 | – | – | – | –
CCOC(=O)COc1ccc(/C=C/[N+](=O)[O-])c(OCC(=O)OCC)c1 | – | – | – | – | 55
N#CC(C#N)=C1C=CC=CN1/C(=C\c1ccco1)C(=O)c1ccc(Br)cc1 | · | · | 102.9 | 76.7 | 104.2
O=S(=O)(c1c(Cl)cc(Br)cc1Cl)N1CCN(C(=S)NC2CC2)CC1 | – | – | – | – | –
CCCN(C(=O)c1c(-c2ccccc2)noc1C)c1c(N)n(Cc2ccccc2)c(=O)[nH]c1=O | – | – | – | – | –
O=C(CCCN1C(=O)/C(=C/c2ccccc2Cl)SC1=S)NNC(=O)c1ccc(Cl)cc1 | – | – | – | 60.3 | –
COc1ccc(NC(=S)N(CCC(C)C)C2CCN(C(C)C)CC2)cc1 | – | – | – | – | –
c1ccc(C(c2nnnn2Cc2ccco2)N2CCN(c3nc4ccccc4s3)CC2)cc1 (configuration not stated) | – | – | – | 35.5 | –
COc1cc(SSc2cc(OC)cc([N+](=O)[O-])c2N)c(N)c([N+](=O)[O-])c1 | – | – | – | – | 54
O=C(Nc1ccccc1Cl)c1ccc(S(=O)(=O)NCC2CCCO2)cc1 (configuration not stated) | – | – | – | – | –
CCN(CC)c1ccc(/C=C(\C#N)C(=O)c2ccc(Br)cc2)cc1 | · | · | – | 45.1 | –
SMILES | APJ ag | APJ antag | CXCR6 inh | EBI2 block | CCR6 antag
CCCCn1c(SCC(=O)NCc2ccco2)nc2ccccc2c1=O | – | – | – | – | –
Cn1nccc1-c1cc(Cl)cc(Cl)c1O | – | – | – | – | –
Cc1[nH]n(-c2ccccc2)c(=O)c1C=Nc1cccc2cccnc12 | – | 94.2 | 53.9 | 95.7 | 52.3
N#C/C(=C/c1ccc(-c2cccc([N+](=O)[O-])c2)o1)C(=O)Nc1nc(-c2cccs2)cs1 | · | · | – | – | 69
O=C1C(Cc2ccccc2)Nc2ncnc(N3CCCCC3)c2N1Cc1ccc(Cl)cc1 (configuration not stated) | – | – | – | – | 51.1
CN1CCC(N(C)C(=O)COc2ccccc2Cl)CC1 | – | – | – | – | –
O=C(CS(=O)(=O)Cc1ccccc1)NCc1ccc2c(c1)OCO2 | – | – | – | – | 52
CCN1C(=O)/C(=C/C=C2\N(CC)c3cc(S(=O)(=O)N(C)C)ccc3N2c2ccccc2)SC1=S | – | – | 52 | – | 67
